test system: Rattus norvegicus; experiment: Inhibition of total cholesterol in normolipidemic rats after 24 hr of 50 mg/kg oral dosing; no significant change; format: functional, organism-based; parameters: dose 50 mg/kg
Summary of the method: (§1)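 Overnight-fasted normolipidemic rats received a single oral dose in cornstarch vehicle. Blood was drawn at 2, 6 and 24 h post-dose and assayed for triglycerides and total cholesterol, with free access to food after the 6 h sample. Value is mean percent inhibition versus a separate vehicle-treated group, unpaired t test p < 0.05, NS = no significant change, N = 6.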

| SMILES | NS |
| --- | --- |
| O=C(Nc1ccc2c(c1)C[C@@H](NS(=O)(=O)c1ccccc1)C2)c1ccccc1-c1ccc(C(F)(F)F)cc1 | no significant change |
| COC(=O)NCC1Cc2ccc(NC(=O)c3cccc(C)c3-c3ccc(C(F)(F)F)cc3)cc2C1 (centres undefined) | no significant change |

test system: Rattus norvegicus; experiment: Inhibition of plasma triglycerides in normolipidemic rats after 2 hr of 50 mg/kg oral dosing; no significant change; format: functional, organism-based; parameters: dose 50 mg/kg; summary of the method: as §1

| SMILES | NS |
| --- | --- |
| O=C(Nc1ccc2c(c1)C[C@@H](NS(=O)(=O)c1ccccc1)C2)c1ccccc1-c1ccc(C(F)(F)F)cc1 | no significant change |

test system: Rattus norvegicus; experiment: Inhibition of plasma triglycerides in normolipidemic rats after 2 hr of 50 mg/kg oral dosing; format: functional; summary of the method: as §1

| SMILES | Reduction |
| --- | --- |
| COC(=O)NCC1Cc2ccc(NC(=O)c3cccc(C)c3-c3ccc(C(F)(F)F)cc3)cc2C1 (centres undefined) | 49% |

test system: Rattus norvegicus; experiment: Inhibition of plasma triglycerides in normolipidemic rats after 24 h of 50 mg/kg oral dosing; no significant change; format: functional, organism-based; parameters: dose 50 mg/kg; summary of the method: as §1

| SMILES | NS |
| --- | --- |
| O=C(Nc1ccc2c(c1)C[C@@H](NS(=O)(=O)c1ccccc1)C2)c1ccccc1-c1ccc(C(F)(F)F)cc1 | no significant change |
| COC(=O)NCC1Cc2ccc(NC(=O)c3cccc(C)c3-c3ccc(C(F)(F)F)cc3)cc2C1 (centres undefined) | no significant change |

test system: Rattus norvegicus; experiment: Inhibition of total cholesterol in normolipidemic rats after 6 h of […] mg/kg oral dosing; no significant change; format: functional, organism-based; parameters: dose 50 mg/kg

| SMILES | NS |
| --- | --- |
| O=C(Nc1ccc2c(c1)C[C@@H](NS(=O)(=O)c1ccccc1)C2)c1ccccc1-c1ccc(C(F)(F)F)cc1 | no significant change |
| COC(=O)NCC1Cc2ccc(NC(=O)c3cccc(C)c3-c3ccc(C(F)(F)F)cc3)cc2C1 (centres undefined) | no significant change |

test system: Rattus norvegicus; experiment: Inhibition of total cholesterol in normolipidemic rats after 2 hr of 50 mg/kg oral dosing; no significant change; format: functional, organism-based; parameters: dose 50 mg/kg; summary of the method: as §1

| SMILES | NS |
| --- | --- |
| O=C(Nc1ccc2c(c1)C[C@@H](NS(=O)(=O)c1ccccc1)C2)c1ccccc1-c1ccc(C(F)(F)F)cc1 | no significant change |
| COC(=O)NCC1Cc2ccc(NC(=O)c3cccc(C)c3-c3ccc(C(F)(F)F)cc3)cc2C1 (centres undefined) | no significant change |

test system: Rattus norvegicus; experiment: Inhibition of plasma triglycerides in normolipidemic rats after 6 h of […] mg/kg oral dosing; no significant change; format: functional, organism-based; parameters: dose 50 mg/kg

| SMILES | NS |
| --- | --- |
| O=C(Nc1ccc2c(c1)C[C@@H](NS(=O)(=O)c1ccccc1)C2)c1ccccc1-c1ccc(C(F)(F)F)cc1 | no significant change |
| COC(=O)NCC1Cc2ccc(NC(=O)c3cccc(C)c3-c3ccc(C(F)(F)F)cc3)cc2C1 (centres undefined) | no significant change |

molecular target: T1, Microsomal triglyceride transfer protein large subunit (Homo sapiens, UniProt P55157); experiment: In vitro inhibitory activity against MTP using MTP transfer assay
T1 sequence (P55157 whole entry): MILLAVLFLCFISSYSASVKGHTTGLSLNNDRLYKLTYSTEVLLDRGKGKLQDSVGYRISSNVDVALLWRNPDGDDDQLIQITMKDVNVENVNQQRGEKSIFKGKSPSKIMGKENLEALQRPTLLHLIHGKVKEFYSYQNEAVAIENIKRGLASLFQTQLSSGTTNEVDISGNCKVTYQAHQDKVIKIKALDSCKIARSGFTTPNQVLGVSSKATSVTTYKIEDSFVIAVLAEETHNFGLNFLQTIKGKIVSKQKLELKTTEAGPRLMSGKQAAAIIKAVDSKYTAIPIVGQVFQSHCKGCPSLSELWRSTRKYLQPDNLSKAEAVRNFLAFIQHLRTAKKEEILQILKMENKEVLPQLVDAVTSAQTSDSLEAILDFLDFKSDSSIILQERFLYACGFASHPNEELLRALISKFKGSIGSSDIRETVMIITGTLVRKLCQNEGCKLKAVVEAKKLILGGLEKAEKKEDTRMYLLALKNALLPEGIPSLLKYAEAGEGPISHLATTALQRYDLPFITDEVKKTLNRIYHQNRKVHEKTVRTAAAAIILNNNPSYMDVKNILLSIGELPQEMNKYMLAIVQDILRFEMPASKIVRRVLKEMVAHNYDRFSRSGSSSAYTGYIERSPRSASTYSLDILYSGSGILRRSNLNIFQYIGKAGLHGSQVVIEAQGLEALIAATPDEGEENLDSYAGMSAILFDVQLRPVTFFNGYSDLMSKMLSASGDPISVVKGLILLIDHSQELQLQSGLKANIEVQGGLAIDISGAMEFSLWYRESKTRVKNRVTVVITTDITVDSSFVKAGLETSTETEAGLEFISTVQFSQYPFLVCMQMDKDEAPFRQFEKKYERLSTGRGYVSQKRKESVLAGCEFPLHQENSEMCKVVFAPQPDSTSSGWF

| SMILES | IC50 |
| --- | --- |
| O=C(Nc1ccc2c(c1)C[C@@H](NS(=O)(=O)c1ccccc1)C2)c1ccccc1-c1ccc(C(F)(F)F)cc1 | 650 nM |
| COC(=O)NCC1Cc2ccc(NC(=O)c3cccc(C)c3-c3ccc(C(F)(F)F)cc3)cc2C1 (centres undefined) | 24 nM |

— ChEMBL document CHEMBL1134325, “Diaminoindanes as microsomal triglyceride transfer protein inhibitors” (J Med Chem, 2001)
